Bioassay records from PubChem.
VIM-2 inhibitor: VIM-2 metallo-beta-lactamase inhibitors, primary screen, biochemical, epi-absorbance readout, Pseudomonas aeruginosa enzyme; inhibition, % at 5.6 µM; AID 1527, 2009; 290,000 compounds, 0.89% hits; purified VIM-2, nitrocefin hydrolysis, epi-absorbance fluorescence;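 active = inhibition above the mean of all tested compounds plus 3 SD, cutoff set per screening run, cut at about 7.5% in these data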;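 note: red hydrolysis product quenches plate fluorescence so inhibitors raise well fluorescence; 0% = enzyme with DMSO and 100% = DMSO without enzyme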
MEKK2 WT-MEK5: modulators of MEK5 binding to wildtype MEKK2, primary screen, biochemical, multiplex bead flow cytometry, Alexa488-MEK5. Mitogen-activated protein kinase kinase kinase 2 (Homo sapiens), Q9Y2U5. Alexa488-MEK5 binding to MEKK2 WT; actives lie on both sides. binding response (% of control), % at 10 µM. 290,000 compounds, 1.1% hits. AID 1531, 2009; in the data active = binding response below about 67% or above about 130%
MEKK2mut PB1 HTS: MEK5 binding signal on mutant MEKK2 PB1, primary screen, biochemical, multiplex bead flow cytometry, Alexa488-MEK5. 290,000 compounds, 0.35% hits. percent response, % at 10 µM. AID 1530, 2009. Alexa488-MEK5 binding to MEKK2 mutant; in the data active = percent response above about 24%, passing the limit was not always enough
MEKK3 PB1 HTS: modulators of MEKK3-MEK5 PB1 binding, primary screen, biochemical, wildtype MEKK3, multiplex bead flow cytometry, Alexa488-MEK5; 290,000 compounds, 1.4% hits; Mitogen-activated protein kinase kinase kinase 3 (Homo sapiens), Q99759; bead-based flow cytometry, Alexa488-MEK5 binding to MEKK3; actives lie on both sides; 0 = blocked by unlabeled MEK5, 100 = vehicle; binding response (% of control), % at 10 µM;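 active = binding response more than 3 SD above or below the average of its plate-row segment, actives on both sides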;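 note: Alexa488 bead fluorescence after subtracting the streptavidin-only scavenger bead signal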
Target sequence (Q99759 whole entry, looked up): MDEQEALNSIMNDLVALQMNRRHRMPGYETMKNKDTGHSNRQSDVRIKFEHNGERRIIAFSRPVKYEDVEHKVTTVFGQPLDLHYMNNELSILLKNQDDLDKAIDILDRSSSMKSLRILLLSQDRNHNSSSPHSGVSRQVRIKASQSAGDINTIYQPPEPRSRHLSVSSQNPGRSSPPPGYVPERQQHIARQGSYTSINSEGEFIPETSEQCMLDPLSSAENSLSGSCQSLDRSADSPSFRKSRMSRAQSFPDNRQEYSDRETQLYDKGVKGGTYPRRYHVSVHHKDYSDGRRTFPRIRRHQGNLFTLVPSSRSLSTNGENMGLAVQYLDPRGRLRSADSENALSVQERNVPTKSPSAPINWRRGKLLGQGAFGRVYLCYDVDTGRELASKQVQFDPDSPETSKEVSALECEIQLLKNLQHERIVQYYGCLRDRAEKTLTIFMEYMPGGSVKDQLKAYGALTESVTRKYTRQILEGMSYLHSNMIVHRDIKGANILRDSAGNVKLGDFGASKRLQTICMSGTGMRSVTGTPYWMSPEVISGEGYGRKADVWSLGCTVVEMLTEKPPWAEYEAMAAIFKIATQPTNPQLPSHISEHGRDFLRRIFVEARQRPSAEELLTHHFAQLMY
IMP-1 inh: IMP-1 metallo-beta-lactamase inhibitors, primary screen, biochemical, epi-absorbance readout, Pseudomonas aeruginosa enzyme | metallo-beta-lactamase IMP-1 (Pseudomonas aeruginosa) | purified IMP-1, nitrocefin hydrolysis, epi-absorbance fluorescence | inhibition, % at 5.6 µM | 290,000 compounds, 0.45% hits;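 active = inhibition above the mean plus 3 SD of all compounds in the same screening run, cut at about 4.5% in these data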;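 note: 0% = IMP-1 with DMSO and 100% = DMSO wells lacking enzyme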
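assay system = purified recombinant IMP-1 metallo-beta-lactamase enzyme | schedule = 15 min preincubation plus 25 min reaction at 25 °C | signal = Epi-absorbance fluorescence, 480 nm excitation, 530 nm emission | read-out basis = percent inhibition from optical density relative to buffer-blank wells | controls = IMP-1 with DMSO as 0%, enzyme-free DMSO as 100%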
MEKK2wt confirm: modulators of MEK5 binding to wildtype MEKK2, confirmation, biochemical, single concentration, multiplex bead flow cytometry. 5,900 compounds, 2.4% hits. Alexa488-MEK5 binding to MEKK2 WT; actives lie on both sides. binding response (% of control), % at 10 µM. AID 1892, 2009. shares compounds with MEKK3 PB1 HTS; in the data active = binding response below about 16% or above about 210%; inactive = in between
MEKK2mut-MEK5: mutant MEKK2 PB1-MEK5 binding signal retest – biochemical, single concentration, multiplex bead flow cytometry, confirmation; Alexa488-MEK5 binding to MEKK2 mutant; 5,900 compounds, 2% hits; AID 1893, 2009; percent response, % at 10 µM; shares compounds with MEKK3 PB1 HTS; in the data active = percent response mostly above about 71%, no sharp cut-off; inactive = mostly below about 38%;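 note: higher means compound restores mutant binding toward wildtype level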
MEKK3-MEK5 inh: MEKK3 wild-type PB1 binding to MEK5, inhibitors, confirmation, biochemical, bead multiplex flow cytometry, single concentration, wildtype; shares compounds with MEKK3 PB1 HTS; Alexa488-MEK5 binding to MEKK3; active compounds read low; binding response (% of control), % at 10 µM; 5,900 compounds, 1.8% hits;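 active = binding response below 72% of control, or above a set upper limit, though filed actives all read lower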;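 note: 100% = DMSO only wells and 0% = binding blocked by excess unlabeled MEK5; lower values mean stronger disruption of MEK5 binding to MEKK3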
* hit, by the source's call; . = not tested or not shown; [ ] = dose if it differs, or a comment. The list is not random: actives were taken first. Their share in the collection is about 3.4%.

SMILES | VIM-2 inhibitor | MEKK2 WT-MEK5 | MEKK2mut PB1 HTS | MEKK3 PB1 HTS | IMP-1 inh | MEKK2wt confirm | MEKK2mut-MEK5 | MEKK3-MEK5 inh
CC(C)(C)C(=O)N1N=C(c2cccc(NS(C)(=O)=O)c2)CC1c1cccs1 (configuration not stated) | 0 | 89 | -12 | 102 | -4 | . | . | .
CCN1CCN(Cc2ccc(NC(=O)c3cc(NC(=O)c4cnnc5ccccc45)cc(OC)c3)cc2C(F)(F)F)CC1 | . | 142* | 21 | 107 | . | 143 | 15 | 99
CCCC(C)C(=O)Nc1ccc2c(c1)OCCO2 (configuration not stated) | -2 | 100 | 2 | 99 | 0 | . | . | .
COc1ccc(Nc2nc3ccccc3nc2C)cc1 | -2 | 3.0*[inhibitor] | -16 | 2.0*[inhibitor] | -2 | 96 | -3 | 97
O=C(NCCCO)c1ccc(CSc2nc3ccccc3c(=O)[nH]2)cc1 | -1 | 113 | 24 | 128* | -4 | 109 | 9 | 102
COc1cc(-c2cc(=O)c3c(O)cc(O)cc3o2)ccc1O | 0 | 114 | 11 | 108 | -3 | . | . | .
O=C(Nc1ccccc1F)C1CC1c1ccccc1 (configuration not stated) | -1 | 97 | -1 | 98 | -2 | . | . | .
O=[N+]([O-])c1ccc(/C=N/Nc2ccc3ccccc3c2)o1 | -1 | 2.0*[inhibitor] | -2 | 88 | -1 | 103 | 1 | 100
CCN(CC(O)CON=C1c2ccccc2-c2ccccc21)S(=O)(=O)c1ccc(C)cc1 (configuration not stated) | -4 | 110 | 0 | 141* | -1 | 93 | -5 | 100
Cc1ccc(C)c(C2=CSC3=NS(=O)(=O)CCN23)c1 | -1 | 3.0*[inhibitor] | -21 | 2.0*[inhibitor] | -1 | 95 | -6 | 98
Clc1cccc(-c2sc(Nc3ccccc3)n[n+]2-c2ccccc2)c1Cl | -3 | 135* | 13 | 104 | -2 | 135 | 15 | 103
Cc1nc2ccc([N+](=O)[O-])cc2c(=O)n1Cc1cccc(F)c1 | 0 | 107 | 8 | 103 | -2 | . | . | .
CCOC(=O)Cc1csc(NC(=O)/C=C/c2cccc(Br)c2)n1 | -3 | 47*[inhibitor] | -17 | 44*[inhibitor] | -2 | 101 | -3 | 101
Cc1cc(C)nc(SCC(=O)c2ccc(F)cc2)n1 | 1 | 103 | 1 | 105 | 1 | . | . | .
CCn1c(SCC(=O)Nc2ccc(C(=O)OC)cc2)nnc1-c1cccs1 | -2 | 99 | -3 | 101 | -1 | . | . | .
CCn1c(O)c(/C=C2\C=NN=C2c2ccccc2)sc1=S | -6 | 89 | -23 | 86 | -4 | . | . | .
O=C(CSc1ccc(-c2ccco2)nn1)c1ccc(F)cc1 | -2 | 105 | 1 | 128* | -5 | 108 | 4 | 100
O=C(Nc1cccc(-c2csc(Nc3ccc(Cl)cc3)n2)c1)c1ccccc1 | . | 106 | 5 | 112 | . | . | . | .
COc1ccc(OCc2n(CC(=O)OC3CC(C)CCC3C(C)C)c3ccccc3[n+]2C)cc1 (configuration not stated) | -4 | 162* | 40 | 111 | -4 | 158 | 29 | 108
CN(Cc1ccccc1)C(=O)C1CCC(CNS(=O)(=O)c2cccc3cccnc23)CC1 (configuration not stated) | -1 | 119 | 26 | 131* | -2 | 106 | 2 | 99
CCCSc1nc2sc3c(c2c(=O)[nH]1)CCN(Cc1ccccc1)C3 | -3 | 115 | 14 | 113 | 1 | . | . | .
COc1cc(NC(=O)C2CCCN(c3ncccn3)C2)cc(OC)c1 (configuration not stated) | 0 | 86 | -1 | 63*[inhibitor] | -7 | 85 | -10 | 87
Cc1cc(C)cc(C(=O)O/N=C(\N)c2ccc(Br)cc2)c1 | 0 | 98 | 2 | 100 | 1 | . | . | .
Cc1cccc(C)c1NC(=O)CS(=O)CC(=O)Nc1ccc(N2CCOCC2)cc1 (configuration not stated) | 0 | 103 | -2 | 103 | -1 | . | . | .
CN(C)CCCNc1cc(-c2ccccc2)nc2cc(-c3cccc(F)c3)nn12 | -1 | 192* | 40* | 108 | -4 | 179 | 35 | 105
SMILES | VIM-2 inhibitor | MEKK2 WT-MEK5 | MEKK2mut PB1 HTS | MEKK3 PB1 HTS | IMP-1 inh | MEKK2wt confirm | MEKK2mut-MEK5 | MEKK3-MEK5 inh
COc1ccccc1CC(=O)Nc1cccc2ccccc12 | -2 | 105 | 5 | 102 | -3 | . | . | .
CC1(C)CC(=O)c2cnc(NC3CC3)nc2C1 | -1 | 113 | 1 | 129* | 0 | 94 | -6 | 100
O=C(N/N=C/c1cccc(Oc2ccccc2)c1)c1cccc(Br)c1 | -3 | 99 | -2 | 95 | -4 | . | . | .
CC1=[N+](C)c2ccc3ccccc3c2C1(C)C | -2 | . | 71* | 89 | -4 | 88 | 5 | 91
O=C(O)C(Cc1ccccc1)n1cccc1 (configuration not stated) | -2 | 103 | -8 | 105 | -1 | . | . | .
O=C(CCSCc1ccc(Cl)cc1)NCCc1ccccc1 | -3 | 102 | 0 | 142* | -4 | 96 | -6 | 101
CCCCC1(C)Cc2ccccc2C(=S)N1 (configuration not stated) | -3 | 2.0*[inhibitor] | -16 | 2.0*[inhibitor] | -2 | 108 | 2 | 103
Nc1nnc(SCC(=O)c2ccco2)s1 | -2 | 95 | -1 | 96 | -2 | . | . | .
